Assays:
[1] = tested on: HL-60; assay: Cytotoxicity against human HL60 cells after 48 hrs by MTT assay; assay type: functional, cell-based; settings: HL-60, 48 h
Method in brief: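 HL-60 cells were grown in RPMI 1640 with 10% FBS and penicillin/streptomycin, seeded at 5 × 10⁴/mL, and exposed to 5 concentrations (0.01–1.00) in PBS with 4% DMSO, in triplicate. MTT was added at 5 mg/mL for 4 h at 37 °C. Plates were centrifuged (1000 r/min, 10 min), supernatant discarded, and crystals dissolved in DMSO. Read at OD 570/630 nm, blank-corrected against control; IC50 = concentration giving 50% cell death.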

[2] = tested on: HeLa; assay: Cytotoxicity against human HeLa cells after 48 hrs by MTT assay; assay type: functional, cell-based
Method in brief: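 HeLa cells were grown in DMEM with 10% FBS and penicillin/streptomycin, seeded at 5 × 10⁴/mL, and treated with 0.5, 1.0, 5.0, 10 and 50 of compound in PBS with 4% DMSO, in triplicate. MTT (5 mg/mL) was added for 4 h at 37 °C without centrifugation, then supernatant removed and formazan dissolved in DMSO. Read at 570 nm (reference 630 nm) with survival normalized to medium-blanked control; IC50 = concentration causing 50% cell death.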

[3] = tested on: CCRF S-180; assay: Antitumor activity against mouse S180 cells xenografted in ip dosed Kunming mouse assessed as tumor growth inhibition after 7 days; assay type: functional
Method in brief: (§1)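 Kunming mice received 0.2 mL of S180 cells (passaged in mouse abdomen, harvested day 8, 2.0 × 10⁷/mL) and were randomized into groups of 10. Compounds were given at 7.8 mmol/L in 0.5% CMC-Na (solution or suspension), 0.2 mL i.p. daily for 7 days. Mice were then sacrificed and tumors weighed. Inhibition = (mean control weight − mean treated weight)/mean control weight × 100%.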

[4] = tested on: CCRF S-180; assay: Antitumor activity against mouse S180 cells xenografted in ip dosed Kunming mouse assessed as tumor weight after 7 days; assay type: functional; method in brief: as §1
[5] = Lipophilicity, log P of the compound; assay type: physicochemical; settings: octanol/water

| SMILES | IC50 [1] [µM] | IC50 [2] [µM] | TGI [3] [%] | Activity [4] [g] | logP [5] |
| --- | --- | --- | --- | --- | --- |
| CCCCCCCCCCCCCCCCCC(=O)N[C@@H](CCCNC(=N)N)C(=O)Nc1ccn([C@H]2O[C@@H](CO)[C@H](O)[C@H]2O)c(=O)n1 | 1.7 | 12.1 | 8.1 | 1.168 | 0.61 |
| CCCCCCCCCCCCCCCCCC(=O)N[C@@H](CCSC)C(=O)Nc1ccn([C@H]2O[C@@H](CO)[C@H](O)[C@H]2O)c(=O)n1 | 0.803 | 9 | 65.5 | 0.438 | 1.09 |
| CCCCCCCCCCCCCC(=O)N[C@@H](Cc1ccc(O)cc1)C(=O)Nc1ccn([C@H]2O[C@@H](CO)[C@H](O)[C@H]2O)c(=O)n1 | 1.71 | 39.1 | 11.4 | 1.125 | 0.9 |
| CCCCCCCCCCCCCCCCCC(=O)N[C@@H](CCC(=O)O)C(=O)Nc1ccn([C@H]2O[C@@H](CO)[C@H](O)[C@H]2O)c(=O)n1 | 1.14 | 19 | 12.9 | 1.106 | 0.5 |
| CCCCCCCCCCCCCC(=O)N[C@@H](CCCNC(=N)N)C(=O)Nc1ccn([C@H]2O[C@@H](CO)[C@H](O)[C@H]2O)c(=O)n1 | 0.405 | 32 | 39.2 | 0.773 | 0.45 |
| CCCCCCCCCC(=O)N[C@@H](CCSC)C(=O)Nc1ccn([C@H]2O[C@@H](CO)[C@H](O)[C@H]2O)c(=O)n1 | 0.28 | 3 | 25.6 | 0.944 | 0.68 |
| CCCCCCCCCCCCCCCCCC(=O)N[C@H](C(=O)Nc1ccn([C@H]2O[C@@H](CO)[C@H](O)[C@H]2O)c(=O)n1)C(C)C | 31.9 | 13 | 58.9 | 0.523 | 0.91 |
| CCCCCCCCCC(=O)N[C@H](C(=O)Nc1ccn([C@H]2O[C@@H](CO)[C@H](O)[C@H]2O)c(=O)n1)C(C)C | 2.04 | 4.99 | 7 | 1.181 | 0.78 |
| CCCCCCCCCC(=O)N[C@@H](CCCNC(=N)N)C(=O)Nc1ccn([C@H]2O[C@@H](CO)[C@H](O)[C@H]2O)c(=O)n1 | 0.584 | 6 | 15.7 | 1.071 | 0.76 |
| CCCCCCCCCC(=O)N[C@@H](Cc1ccc(O)cc1)C(=O)Nc1ccn([C@H]2O[C@@H](CO)[C@H](O)[C@H]2O)c(=O)n1 | 2.98 | 1 | 19.1 | 1.028 | 0.81 |
| CCCCCCCCCCCCCCCCCC(=O)N[C@@H](Cc1ccc(O)cc1)C(=O)Nc1ccn([C@H]2O[C@@H](CO)[C@H](O)[C@H]2O)c(=O)n1 | 1.15 | 10 | 16.5 | 1.06 | 0.97 |
| CCCCCCCCCCCCCC(=O)N[C@@H](CCSC)C(=O)Nc1ccn([C@H]2O[C@@H](CO)[C@H](O)[C@H]2O)c(=O)n1 | 0.272 | 8.02 | 37.6 | 0.793 | 0.88 |
| CCCCCCCCCCCCCC(=O)N[C@@H](CCC(=O)O)C(=O)Nc1ccn([C@H]2O[C@@H](CO)[C@H](O)[C@H]2O)c(=O)n1 | 0.502 | 41 | 24.6 | 0.958 | 0.25 |
| CCCCCCCCCCCCCC(=O)N[C@H](C(=O)Nc1ccn([C@H]2O[C@@H](CO)[C@H](O)[C@H]2O)c(=O)n1)C(C)C | 32.3 | 26 | 8.4 | 1.163 | 0.9 |
| CCCCCCCCCC(=O)N[C@@H](CCC(=O)O)C(=O)Nc1ccn([C@H]2O[C@@H](CO)[C@H](O)[C@H]2O)c(=O)n1 | 1.86 | 5 | 15.6 | 1.072 | -0.28 |
| Nc1ccn([C@@H]2O[C@H](CO)[C@@H](O)[C@@H]2O)c(=O)n1 [CYTARABINE] | 0.118 | 464 |  |  |  |

From ChEMBL document CHEMBL1153578, “Synthesis and evaluation of anti-tumor activities of N4 fatty acyl amino acid derivatives of 1-beta-arabinofuranosylcytosine” (Eur J Med Chem, 2009)
